# Reference: article PMC5791907 (European journal of medicinal chemistry, 2018)
# Columns and labels:
# [1] = system: HeLa cells; assay: Flow cytometric analysis of cell cycle distribution; format: cell-based, human; conditions: 24 h treatment, evident at 500 nM
# Procedure, shortened: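 HeLa cells (5 × 10^5) exposed to a range of test compound concentrations for 24 h, collected, and fixed in ice-cold 70% ethanol. Treated with lysis buffer containing RNase A and 0.1% Triton X-100, stained with PI, then analysed by flow cytometry. Phase distribution taken from DNA histograms. Mean ± SEM of two independent experiments.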
# [2] = system: HeLa cells; assay: Apoptosis assay; format: cell-based, human; conditions: 24 h incubation, further increased at 48 h
# [3] = system: HeLa cells; assay: Mitochondrial membrane potential; format: cell-based, human; conditions: 100–250 nM, 6-48 h
# Procedure, shortened: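 HeLa cells treated with test compound for 6, 12, 24 or 48 h, then stained with the lipophilic cationic probe JC-1. Mitochondrial potential read by flow cytometry. Data are mean ± SEM of three independent experiments.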
# [4] = system: L1210, FM3A, CEM and HeLa cell lines; assay: Antiproliferative activity over the panel of four cancer cell lines; format: cell-based
# Procedure, shortened: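 Cells were seeded at 300,000–500,000 cells/mL with serial dilutions of test compound and incubated at 37 °C: 2 days for L1210 and FM3A, 3 days for CEM, and 4 days for HeLa. Cell number was counted with a Coulter counter. For each line, IC50 was the concentration that inhibited proliferation by 50%.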
# [5] = system: HeLa cells; assay: ROS production; format: cell-based, human; conditions: 250 nM, starting after 12–24 h
# [6] = system: HeLa cells; assay: Western blot analysis of cell cycle checkpoint and apoptosis proteins; format: cell-based, human
compound,measurement,setting,value
"COC(=O)c1sc(-c2ccccc2)cc1Nc1cc(OC)c(OC)c(OC)c1 [Compound 4a, Methyl 5-phenyl-3-[(3,4,5-trimethoxyphenyl)amino]thiophene-2-carboxylate]",Effect on cell cycle progression,[1],induced a G2/M arrest
same,Induction of apoptosis (annexin-V/PI),[2],induced a significant proportion of apoptotic cells
"COC(=O)c1sc(-c2cccs2)cc1Nc1cc(OC)c(OC)c(OC)c1 [Compound 4c, Methyl 4-[(3,4,5-trimethoxyphenyl)amino]-[2,2′-bithiophene]-5-carboxylate]",Mitochondrial depolarization (cells with low Δψmt),[3],time-dependent increase in the percentage of cells with low Δψmt
same,IC50,"[4]; read-out: mean IC50 value (antiproliferative activity), mean over cell lines",140 nM
same,Effect on cell cycle progression,[1],induced a G2/M arrest
same,Induction of apoptosis (annexin-V/PI),[2],induced a significant proportion of apoptotic cells
same,ROS production,[5],induced significant production of ROS
same,PARP cleavage,[6],concentration-and time-dependent cleavage of PARP
same,cyclin B1 expression,"[6]; 24 h, concentration-dependent, marked reduction at 48 h",increase in cyclin B1 expression
same,cdc25c expression,"[6]; 24 h, even at 100 nM",marked reduction in the expression of phosphatase cdc25c
same,phosphorylated Cdk1,"[6]; 24 h and 48 h, 250 nM",decrease in the phosphorylated form of cyclin dependent kinase-1
same,expression of anti-apoptotic proteins Bcl-2 and Mcl-1,"[6]; starting after 24 h, even at 0.1 μM",decreased
"COC(=O)c1sc(-c2ccc(C)cc2)cc1Nc1cc(OC)c(OC)c(OC)c1 [Compound 4i, Methyl 5-(p-tolyl)-3-[(3,4,5-trimethoxyphenyl)amino]thiophene-2-carboxylate]",Effect on cell cycle progression,[1],induced a G2/M arrest
same,Induction of apoptosis (annexin-V/PI),[2],induced a significant proportion of apoptotic cells
"COC(=O)c1sc(-c2cc(OC)c(OC)c(OC)c2)cc1Nc1cc(OC)c(OC)c(OC)c1 [Compound 4p, Methyl 5-(3,4,5-trimethoxyphenyl)-3-[(3,4,5-trimethoxyphenyl)amino]thiophene-2-carboxylate]",antiproliferative activity (in words),[4]; four cancer cell lines,not active
